Screening data (PubChem BioAssay)
DAX1 inh-1 = DAX1 (NR0B1) inhibitors, primary screen, cell-based, HEK293, Gal4-DAX1, luciferase luminescence. Nuclear receptor subfamily 0 group B member 1 (Homo sapiens), P51843. HEK293 Gal4-DAX1 luciferase reporter. inhibition, % at 6.75 µM. 340,000 compounds, 0.99% hits. AID 504766, 2011;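 active = inhibition above the mean over all tested compounds plus 3 SD, cut at about 4.2% in these data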;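 note: 0% = DAX1-transfected cells with DMSO and 100% = empty-vector control cells with DMSO; inhibition shows as a rise in luminescence from relieved DAX1 repression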
Target sequence (P51843 207-470 limits assumed): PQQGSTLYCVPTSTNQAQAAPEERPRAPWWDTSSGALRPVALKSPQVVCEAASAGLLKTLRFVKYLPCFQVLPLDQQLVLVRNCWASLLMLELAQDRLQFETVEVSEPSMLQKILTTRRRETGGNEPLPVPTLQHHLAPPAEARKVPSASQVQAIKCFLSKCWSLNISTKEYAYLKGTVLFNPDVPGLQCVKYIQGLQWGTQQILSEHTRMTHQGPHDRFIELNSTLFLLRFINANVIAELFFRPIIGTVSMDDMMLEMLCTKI
NR2E3 ag-1 = inhibitors of NR2E3-RetCOR corepressor binding, primary screen, NR2E3 agonist project, biochemical, TR-FRET, GST-NR2E3, biotin-RetCOR. Photoreceptor-specific nuclear receptor (Homo sapiens), Q9Y5X4. 1536-well. inhibition of corepressor binding, % at 4.78 µM. 320,000 compounds, 0.12% hits. AID 2300, 2010;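 active = percent inhibition above the cutoff of mean plus 3 SD of all tested compounds, set per screening campaign, cut at about 20% in these data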;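 note: 0% = DMSO wells and 100% = biotin wells as full block of FRET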
Target sequence (Q9Y5X4 whole entry, looked up): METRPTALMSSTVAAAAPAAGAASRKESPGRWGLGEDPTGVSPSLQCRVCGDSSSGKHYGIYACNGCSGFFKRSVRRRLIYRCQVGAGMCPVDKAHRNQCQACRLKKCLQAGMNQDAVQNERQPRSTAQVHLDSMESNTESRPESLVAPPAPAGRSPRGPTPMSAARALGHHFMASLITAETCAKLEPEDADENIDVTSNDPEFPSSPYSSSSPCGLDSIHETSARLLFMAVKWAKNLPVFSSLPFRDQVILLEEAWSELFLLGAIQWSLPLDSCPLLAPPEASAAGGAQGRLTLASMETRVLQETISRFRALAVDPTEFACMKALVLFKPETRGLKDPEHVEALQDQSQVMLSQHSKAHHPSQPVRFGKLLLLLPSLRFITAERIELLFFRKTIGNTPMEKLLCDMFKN
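Test system: GST-NR2E3 and biotin-RetCOR proteins | Quantity: 1.35 nM GST-tagged NR2E3 final | Medium: Tris pH 7.5 | Also added: 7 nM biotin-RetCOR | Dosing: Compound at 4.8 µM, single dose | Timing: 5 h at 4 °C | Detection: Time-resolved FRET | Read-out basis: Percent inhibition | Benchmarks: Biotin wells as high control, 0.6% DMSO wells as low control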
JMJD2C inh = inhibitors of GASC-1 histone demethylase, primary screen, biochemical, fluorescence, DELFIA europium; 330,000 compounds, 0.069% hits; AID 2099, 2009; inhibition, % at 2.35 µM; Lysine-specific demethylase 4C (Homo sapiens), Q9H3R0; GST-JMJD2C(1-420) H3K9me3 demethylation;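 active = more than half of a compound's replicate wells show inhibition beyond 50%, single wells judged on their own value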;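 note: signal counts dimethyl H3K9 product captured on neutravidin plate; 0% = median of DMSO wells and 100% = 0.3 times that DMSO median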
NR2E3 ag-2 = NR2E3 agonists in two-hybrid cells, primary screen, cell-based, luminescence, CHO-S, Gal4-NCOR/VP16-NR2E3; AID 602229, 2012; Photoreceptor-specific nuclear receptor (Homo sapiens), Q9Y5X4; 360,000 compounds, 0.35% hits; inhibition of corepressor binding, % at 3.98 µM; luciferase;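 active = inhibition above the mean of all tested compounds plus 3 SD, cut at about 70% in these data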;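 note: 0% = DMSO with NR2E3 transfected cells and 100% = cells lacking NR2E3 construct; higher means lower luciferase signal from less NR2E3 corepressor binding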
SMARCA2 activ = SMARCA2 (BRM) function activators, primary screen, cell-based, luminescence, high throughput; 370,000 compounds, 1% hits; activation, % at 9.1 µM; MG213 cells, MMTV-luciferase reporter, dexamethasone, overnight; in the data active = activation above about 7.8%;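 note: 0% = vehicle wells and 100% = reference activator wells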
DAX1 inh-2 = DAX1 (NR0B1) inhibitors on StAR promoter, primary screen, cell-based, luminescence, SF-1 (NR5A1), full-length DAX-1 | AID 652010, 2013 | inhibition, % at 6.8 µM | HEK293T StAR-luciferase reporter, SF-1/DAX-1 repression relief | 370,000 compounds, 1.1% hits;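 active = inhibition above the mean over all tested compounds plus 3 SD, cut at about 3.6% in these data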;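 note: 0% = DAX-1 cells with DMSO and 100% = cells lacking DAX-1 with DMSO; higher inhibition means more luminescence from relief of DAX-1 repression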
NR2E3 ag confirm = NR2E3 agonist confirmation in cells, cell-based, luminescence, CHO-S two-hybrid | AID 624378, 2012 | CHO-S mammalian two-hybrid NR2E3-NCOR, luciferase luminescence | inhibition, % at 3.98 µM | 2,300 compounds, 51% hits | shares compounds with NR2E3 ag-2;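 active = average inhibition above a cutoff equal to the mean inhibition of all tested compounds plus one SD, cut at about 70% in these data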;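 note: 0% = DMSO in NR2E3 cells and 100% = DMSO in cells lacking NR2E3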
GAL4-VP16 luc = GAL4-VP16 reporter modulators, confirmation, counter-screen for NR2E3 agonist project, cell-based, luminescence, CHO-S, high throughput | shares compounds with NR2E3 ag-2 | CHO-S GAL4-VP16 luciferase reporter | inhibition, % at 3.98 µM | 2,300 compounds, 29% hits | AID 624379, 2012;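 active = mean inhibition above a cutoff equal to the average over all tested compounds plus one standard deviation, cut at about 70% in these data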;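 note: luciferase from a UAS reporter driven by GAL4-VP16 transactivation; 0% = DMSO with VP16-transfected cells and 100% = DMSO with cells lacking VP16; higher means less reporter light so more repression of VP16 activity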
* marks the source's active call; other numbers are inactive results; . = not tested or not shown. Sampled rows, rich in hits. Any-hit rate of the full collection: about 3.2%.

SMILES | DAX1 inh-1 | NR2E3 ag-1 | JMJD2C inh | NR2E3 ag-2 | SMARCA2 activ | DAX1 inh-2 | NR2E3 ag confirm | GAL4-VP16 luc
CCN(CC(=O)NCc1cccs1)C(=O)c1ccc(-c2cccc(C(F)(F)F)c2)o1 | 0 | 1 | -5 | 54 | 0 | 0 | 20 | -7
CC(Nc1ncnc2sccc12)c1ccccc1 (stereo not given) | -2 | -2 | -11 | 106* | -6 | -2 | 97* | 86*
CCc1ccc(C(C#N)=CC=Cc2ccccc2)cc1 | 2 | . | . | -25 | 3 | -1 | . | .
CC1(C(=O)Nc2ccc3c(c2)OCCO3)CCN1C(=O)Cc1ccc(-c2ccccc2)cc1 (stereo not given) | . | . | . | 57 | -9 | -3 | 56 | 45
Cc1ccc(-n2c(Cc3cccs3)nnc2SCC(=O)Nc2ccc(OCc3ccccc3)cc2)cc1 | . | . | . | . | -6 | -2 | . | .
O=C(Nc1ccc(OC(F)(F)F)cc1)N1CCc2nc(NCc3cccc(Oc4ccccc4)c3)ncc2C1 | . | . | . | 62 | -9 | -4 | 21 | 46
COc1ccc(CCn2c(-c3ccc(Cl)cc3)n[nH]c2=S)cc1OC | -1 | 1 | -12 | -9 | 0 | 0 | . | .
Cc1ccc(CNC(=O)CCS(=O)(=O)c2cc3c(cc2Br)CCN3C(=O)C2CC2)o1 | . | . | . | . | 0 | -1 | . | .
Cc1ccc2ccc3cccnc3c2n1 | -4 | 1 | 2 | 67 | -1 | -2 | 45 | 9
CC1CCCCC12NC(=O)N(CC(=O)c1ccc3c(c1)OCO3)C2=O (stereo not given) | 1 | -4 | -1 | -17 | 0 | 1 | . | .
Cc1cnc(NC(=O)C2CC(=O)N(c3ccc4c(c3)OCCO4)C2)s1 (stereo not given) | -1 | . | 5 | 55 | -2 | -1 | 75* | 25
Cc1cc(N2CCC(C)CC2)nc(-n2nc(C)cc2C)n1 | -3 | 2 | 0 | 94* | -2 | -3 | -2 | 11
Cc1c(CCC(=O)NCCCCCC(=O)O)c(=O)oc2c(C)c3oc4c(c3cc12)CCCC4 | -1 | . | -3 | -2 | -5 | 0 | . | .
Cc1ccc(C(=O)C2CCN(CC(=O)N3CCOCC3)CC2)cc1 | . | . | . | . | -1 | 0 | . | .
CC(C)(C)C(=O)NC(=S)NNC(=O)c1ccc(-c2ccccc2)cc1 | 0 | 3 | -1 | 62 | . | . | 96* | 52
CC(C)(C)c1ccc(-c2nnc3n2N=C(c2ccc4ccccc4c2)CS3)cc1 | . | . | . | . | -4 | 0 | . | .
Oc1ccccc1/C=N/NC(=S)NC1CC2CC1C1C=CCC21 (stereo not given) | 2 | -1 | -10 | 53 | 0 | 0 | -102 | -116
Cc1nn(-c2nc3ccccc3s2)c(N)c1-c1ccc(Cl)cc1 | 1 | -1 | -8 | -34 | 1 | 0 | . | .
O=C(C1CCC1)N1CCc2cc(S(=O)(=O)NCC3COc4ccccc4O3)ccc21 (stereo not given) | 0 | -2 | -2 | 67 | -2 | -1 | 60 | 37
O=C(CC1CCCC1)N1CC[C@H]2[C@H](CCCN2Cc2cc(F)cc(F)c2)C1 | . | . | . | . | -1 | 0 | . | .
COc1ccc(NC(=O)C(C)N2c3cccc4cccc(c34)S2(=O)=O)cc1OC (stereo not given) | -4 | 1 | -6 | 63 | -5 | -2 | 66 | 48
COC(=O)C1CCN(C(=O)C2CC(=O)N(c3ccc(OC)cc3)C2c2ccc(OC)cc2)CC1 (stereo not given) | . | . | . | . | 0 | 0 | . | .
COc1cc(NC(=O)Cn2ccsc2=N)c(C)cc1[N+](=O)[O-] | 1 | -1 | -11 | 9 | 1 | -2 | . | .
COc1ccc(C(=O)c2c(C(F)(F)F)oc3c2C(=O)c2ccccc2C3=O)cc1OC | -2 | 6 | 4 | 89* | -8 | -3 | 100* | 54
CC(=O)c1ccc(N2CCN(S(=O)(=O)c3ccc4c(c3)CC(C)N4C(C)=O)CC2)cc1 (stereo not given) | -1 | -1 | -2 | 70* | -1 | -10 | 92* | 73*
SMILES | DAX1 inh-1 | NR2E3 ag-1 | JMJD2C inh | NR2E3 ag-2 | SMARCA2 activ | DAX1 inh-2 | NR2E3 ag confirm | GAL4-VP16 luc
CCN(C(=O)Cn1nnc(-c2ccncc2)n1)c1ccccc1 | . | . | . | . | -6 | -1 | . | .
COc1ccc(C(=O)COC(=O)[C@H](C)NS(=O)(=O)c2ccc(NC(C)=O)cc2)cc1OC | 2 | . | . | 4 | 4 | 1 | . | .
Cc1cc(=S)nc(-c2ccccn2)[nH]1 | 1 | 1 | . | 76* | -1 | 0 | -6 | -12
CN(C)S(=O)(=O)N1CCC(Oc2cccc(C(=O)NC3CCCCCC3)c2)CC1 | -3 | -3 | -3 | 91* | -4 | -9 | 60 | 54
COc1cc(/C=N/NC(=O)c2[nH]nc3c2CCc2ccccc2-3)ccc1O | 0 | 2 | -10 | 48 | -3 | -1 | 8 | -16
O=C(NCc1c(F)cccc1F)c1cc(COc2c(F)cccc2F)on1 | 0 | 3 | -4 | 89* | 3 | 0 | -28 | -49
COc1cc(/C=C2\COC/C(=C\c3cc(OC)c(OC)c(OC)c3)C2=O)cc(OC)c1OC | -4 | . | -12 | 86* | -11 | -2 | 100* | 82*
O=C(OCCCN1CCC2(CCC(c3ccccc3)CC2)C1=O)c1ccccc1 (stereo not given) | . | . | . | . | -3 | 0 | . | .
Cc1ccccc1NC(=O)c1cccc2nc3ccccc3nc12 | 0 | 0 | -3 | 80* | 1 | 0 | 96* | 67
COc1cccc2sc(N3CCN(C(=O)c4ccc([N+](=O)[O-])o4)CC3)nc12 | -2 | 1 | -4 | 63 | . | . | 42 | 34
Cc1cc(C(=O)COc2cccnc2[N+](=O)[O-])c(C)n1-c1ccccc1 | -4 | -1 | -19 | 71* | -4 | -2 | 72* | 54
